{
  "source": "ChEMBL document CHEMBL4145497",
  "about": "“Discovery of 2-aminothiazolyl berberine derivatives as effectively antibacterial agents toward clinically drug-resistant Gram-negative Acinetobacter baumanii” (Eur J Med Chem, 2018)",
  "key": {"Micrococcus luteus": {"system": "Micrococcus luteus", "test": "Antibacterial activity against Micrococcus luteus ATCC 4698 after 18 to 24 hrs by CLSI two fold serial dilution method", "format": "functional"}, "Bacillus subtilis": {"system": "Bacillus subtilis", "test": "Antibacterial activity against Bacillus subtilis ATCC 21216 after 18 to 24 hrs by CLSI two fold serial dilution method", "format": "functional"}, "Candida parapsilosis": {"system": "Candida parapsilosis", "test": "Antifungal activity against Candida parapsilosis ATCC 22019 by CLSI two fold serial dilution method", "format": "functional", "details": "Lodderomyces parapsilosis"}, "[1]": {"test": "Aqueous solubility of the compound in phosphate buffer at pH 7.4 after 3 hrs by UV detection assay", "format": "physicochemical", "procedure,_shortened": "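Water solubility measured at physiological pH, with berberine as the control.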"}, "Cyberlindnera jadinii": {"system": "Cyberlindnera jadinii", "test": "Antifungal activity against Candida utilis ATCC 9950 by CLSI two fold serial dilution method", "format": "functional", "details": "Williopsis jadinii"}, "Saccharomyces cerevisiae": {"system": "Saccharomyces cerevisiae", "test": "Antifungal activity against Saccharomyces cerevisiae ATCC 9763 by CLSI two fold serial dilution method", "format": "functional"}, "Acinetobacter baumannii [2]": {"system": "Acinetobacter baumannii", "test": "Antibacterial activity against drug-resistant Acinetobacter baumannii at 0.7 ug/ml measured 12 hrs post 10 serial passages", "format": "functional, organism-based"}, "Pichia norvegensis": {"system": "Pichia norvegensis", "test": "Antifungal activity against Candida mycoderma ATCC 96918 by CLSI two fold serial dilution method", "format": "functional"}, "Staphylococcus aureus": {"system": "Staphylococcus aureus", "test": "Antibacterial activity against Staphylococcus aureus ATCC 25923 after 18 to 24 hrs by CLSI two fold serial dilution method", "format": "functional"}, "Escherichia coli": {"system": "Escherichia coli", "test": "Antibacterial activity against Escherichia coli DH52 after 18 to 24 hrs by CLSI two fold serial dilution method", "format": "functional"}, "Aspergillus flavus": {"system": "Aspergillus flavus", "test": "Antifungal activity against Aspergillus flavus ATCC 204304 by CLSI two fold serial dilution method", "format": "functional"}, "Acinetobacter baumannii [3]": {"system": "Acinetobacter baumannii", "test": "Bactericidal activity against drug-resistant Acinetobacter baumannii assessed as reduction in number of viable bacterial load at 8 nmol/ml with in 2 hrs by time kill assay", "format": "functional"}, "Pseudomonas aeruginosa": {"system": "Pseudomonas aeruginosa", "test": "Antibacterial activity against Pseudomonas aeruginosa ATCC 27853 after 18 to 24 hrs by CLSI two fold serial dilution method", "format": "functional"}, "[4]": {"test": "Cytotoxicity against human LO2 cells assessed as cell viability at 1.5625 to 100 ug/ml after 48 hrs by MTT assay relative to control", "format": "cell-based, L02", "details": "read-out: Activity", "procedure,_shortened": "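Human hepatocyte LO2 cells exposed to compound across a concentration range for 48 h; viability read by colorimetric MTT assay; standard deviation from three independent experiments.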"}, "Acinetobacter baumannii [5]": {"system": "Acinetobacter baumannii", "test": "Induction of membrane permeabilization in drug-resistant Acinetobacter baumannii at 0.024 umol/ml incubated for 1 hr measured up to 120 mins by propidium iodide staining-based fluorescence spectra analysis", "format": "functional, organism-based"}, "Candida albicans": {"system": "Candida albicans", "test": "Antifungal activity against Candida albicans ATCC 76615 by CLSI two fold serial dilution method", "format": "functional"}},
  "note": "Active and inactive are the calls of the source. The rule behind the calls is not given here.",
  "data": [
    {"smiles": "COc1cc(/C=N/Nc2nccs2)c2c(c1OCc1ccc(Cl)cc1Cl)CN1CCc3cc4c(cc3C1C2)OCO4", "note": "(stereo unspecified)", "values": [
      {"measurement": "MIC", "setting": "Micrococcus luteus", "value": 110, "unit": "µM"},
      {"measurement": "MIC", "setting": "Bacillus subtilis", "value": 210, "unit": "µM"},
      {"measurement": "MIC", "setting": "Candida parapsilosis", "value": 7, "unit": "µM"},
      {"measurement": "solubility at 3 h", "setting": "[1]", "value": 1900, "unit": "µg/mL"},
      {"measurement": "MIC", "setting": "Cyberlindnera jadinii", "value": 210, "unit": "µM"},
      {"measurement": "MIC", "setting": "Saccharomyces cerevisiae", "value": 840, "unit": "µM"},
      {"measurement": "Activity", "setting": "Acinetobacter baumannii [2]", "value": "Active"},
      {"measurement": "MIC", "setting": "Pichia norvegensis", "value": 420, "unit": "µM"},
      {"measurement": "MIC", "setting": "Staphylococcus aureus", "value": 110, "unit": "µM"},
      {"measurement": "MIC", "setting": "Escherichia coli", "value": 840, "unit": "µM"},
      {"measurement": "MIC", "setting": "Aspergillus flavus", "value": 420, "unit": "µM"},
      {"measurement": "Activity", "setting": "Acinetobacter baumannii [3]", "value": ">3", "unit": "deltalog10CFU/ml"},
      {"measurement": "MIC", "setting": "Pseudomonas aeruginosa", "value": 210, "unit": "µM"},
      {"measurement": "viability at 48 h", "setting": "[4]", "value": "> 80.5", "unit": "%"},
      {"measurement": "Activity", "setting": "Acinetobacter baumannii [5]", "value": "Active"},
      {"measurement": "MIC", "setting": "Candida albicans", "value": 420, "unit": "µM"}
    ]}
  ]
}
